We go through one molecule from ChEMBL document CHEMBL5715938, “The protein kinase Cbeta-selective inhibitor, Enzastaurin (LY317615.HCl), suppresses signaling through the AKT pathway, induces apoptosis, and suppresses growth of human colon cancer and glioblastoma xenografts” (Cancer Res, 2005).

Active and inactive are the calls of the source. No cut-off for these calls is given here.

In the experiment the target is Glycogen synthase kinase-3 beta (Homo sapiens) (UniProt P49841). The experiment is described as follows: Inhibition of GSK3beta phosphorylation at serine 9 residue in human HCT-116 cells at 1 micromol/L by Western blotting analysis. Format: cell-based. The note with it: dose 1.0 µmol/L, time <= 4.0 hrs. The method in brief: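 Cultured tumor cells treated with 1 μmol/L drug; lysates in cell extraction buffer with protease inhibitors, western blotted with phospho-specific antibodies (pGSK3β Ser9, pAKT Thr308, phospho-ERK) alongside total GSK3β/AKT.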
Sequence of Glycogen synthase kinase-3 beta (Homo sapiens) (P49841 whole entry, looked up): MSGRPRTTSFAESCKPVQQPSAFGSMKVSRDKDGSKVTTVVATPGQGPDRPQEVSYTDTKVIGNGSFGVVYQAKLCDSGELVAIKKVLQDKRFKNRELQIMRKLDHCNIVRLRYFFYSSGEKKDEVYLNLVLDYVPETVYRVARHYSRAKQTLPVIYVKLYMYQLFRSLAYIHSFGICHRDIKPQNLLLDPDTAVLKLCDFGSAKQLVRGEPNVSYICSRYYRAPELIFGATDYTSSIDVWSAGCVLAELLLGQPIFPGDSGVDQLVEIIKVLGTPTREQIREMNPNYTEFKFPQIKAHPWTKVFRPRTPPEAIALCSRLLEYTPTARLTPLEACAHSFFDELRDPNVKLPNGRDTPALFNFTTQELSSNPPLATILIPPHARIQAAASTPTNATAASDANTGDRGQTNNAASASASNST
On the technique in general: Immunoblotting shows a protein as a band on a membrane.

Consider `CO[C@@H]1[C@H](N(C)C(=O)c2ccccc2)C[C@H]2O[C@]1(C)n1c3ccccc3c3c4c(c5c6ccccc6n2c5c31)C(=O)NC4`, for which the inhibition result is “Active”.
